“And” between values parts separate entries of the source, which are not always exact repeats. Equal entries are not always repeated. “Also recorded” adds a separate entry of the source.
How the values were obtained:
Dopamine D2S receptor = Dopamine D2S receptor (Homo sapiens, UniProt P14416); experiment: Lead Profiling Screen; format: binding; conditions: significant interaction
[1] = Protein binding in plasma; conditions: human
Kir2.1 = target: T1, Kir2.1 (Homo sapiens, UniProt P63252); experiment: Tl+ flux selectivity assay, Kir2.1; format: cell-based; conditions: for Kir Channel Selectivity (Fold) 2.1: Thallium flux, Kir7.1 over Kir2.1
T1 sequence (P63252 1-427): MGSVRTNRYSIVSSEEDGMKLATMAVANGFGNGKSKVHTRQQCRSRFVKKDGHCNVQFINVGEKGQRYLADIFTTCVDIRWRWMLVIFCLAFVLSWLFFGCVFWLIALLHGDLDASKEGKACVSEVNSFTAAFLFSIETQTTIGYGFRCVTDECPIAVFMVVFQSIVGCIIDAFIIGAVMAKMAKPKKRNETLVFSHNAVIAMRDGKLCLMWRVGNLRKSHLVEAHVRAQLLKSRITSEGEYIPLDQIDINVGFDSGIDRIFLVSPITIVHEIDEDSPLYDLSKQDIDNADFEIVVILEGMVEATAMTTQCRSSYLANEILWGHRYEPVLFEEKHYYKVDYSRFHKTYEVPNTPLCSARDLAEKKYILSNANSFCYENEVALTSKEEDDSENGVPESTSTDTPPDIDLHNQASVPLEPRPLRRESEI
In short: (§1)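 Tetracycline-inducible stable T-REx-HEK-293 lines, induced overnight with 1 µg/ml tetracycline in DMEM/10% dialyzed FBS. Cells loaded 1 hr with 1.2 µM Thallos-AM in HBSS/20 mM HEPES pH 7.3 with 0.01% Pluronic F-127. Baseline fluorescence (ex 470, em 540 nm) read at 1 Hz before adding stimulus buffer with 1.8 mM Tl₂SO₄. Traces normalized to first point and vehicle-subtracted; slope taken 5–20 s post-Tl⁺; IC50 by nonlinear regression of CRCs.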

Kir2.2 = target: T2, Kir2.2 (Homo sapiens, UniProt Q14500); experiment: Tl+ flux selectivity assay, Kir2.2; format: cell-based; conditions: for Kir Channel Selectivity (Fold) 2.2: Thallium flux, Kir7.1 over Kir2.2
T2 sequence (Q14500 1-433): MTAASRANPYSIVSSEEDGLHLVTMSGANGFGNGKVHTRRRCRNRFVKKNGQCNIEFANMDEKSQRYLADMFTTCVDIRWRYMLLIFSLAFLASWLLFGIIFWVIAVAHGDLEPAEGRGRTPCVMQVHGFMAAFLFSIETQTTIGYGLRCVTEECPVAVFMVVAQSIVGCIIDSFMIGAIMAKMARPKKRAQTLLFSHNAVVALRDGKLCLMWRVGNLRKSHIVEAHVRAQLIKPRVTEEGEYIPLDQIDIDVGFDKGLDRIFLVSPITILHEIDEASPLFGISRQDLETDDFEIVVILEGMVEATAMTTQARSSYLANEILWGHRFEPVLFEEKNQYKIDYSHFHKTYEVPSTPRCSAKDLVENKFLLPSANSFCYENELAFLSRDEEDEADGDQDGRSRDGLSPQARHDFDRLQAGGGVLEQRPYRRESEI

hERG = hERG (Homo sapiens, UniProt Q12809); experiment: Lead Profiling Screen; format: binding; conditions: among 58 GPCRs, ion channels and transporters
hERG, sequence (Q12809 whole entry): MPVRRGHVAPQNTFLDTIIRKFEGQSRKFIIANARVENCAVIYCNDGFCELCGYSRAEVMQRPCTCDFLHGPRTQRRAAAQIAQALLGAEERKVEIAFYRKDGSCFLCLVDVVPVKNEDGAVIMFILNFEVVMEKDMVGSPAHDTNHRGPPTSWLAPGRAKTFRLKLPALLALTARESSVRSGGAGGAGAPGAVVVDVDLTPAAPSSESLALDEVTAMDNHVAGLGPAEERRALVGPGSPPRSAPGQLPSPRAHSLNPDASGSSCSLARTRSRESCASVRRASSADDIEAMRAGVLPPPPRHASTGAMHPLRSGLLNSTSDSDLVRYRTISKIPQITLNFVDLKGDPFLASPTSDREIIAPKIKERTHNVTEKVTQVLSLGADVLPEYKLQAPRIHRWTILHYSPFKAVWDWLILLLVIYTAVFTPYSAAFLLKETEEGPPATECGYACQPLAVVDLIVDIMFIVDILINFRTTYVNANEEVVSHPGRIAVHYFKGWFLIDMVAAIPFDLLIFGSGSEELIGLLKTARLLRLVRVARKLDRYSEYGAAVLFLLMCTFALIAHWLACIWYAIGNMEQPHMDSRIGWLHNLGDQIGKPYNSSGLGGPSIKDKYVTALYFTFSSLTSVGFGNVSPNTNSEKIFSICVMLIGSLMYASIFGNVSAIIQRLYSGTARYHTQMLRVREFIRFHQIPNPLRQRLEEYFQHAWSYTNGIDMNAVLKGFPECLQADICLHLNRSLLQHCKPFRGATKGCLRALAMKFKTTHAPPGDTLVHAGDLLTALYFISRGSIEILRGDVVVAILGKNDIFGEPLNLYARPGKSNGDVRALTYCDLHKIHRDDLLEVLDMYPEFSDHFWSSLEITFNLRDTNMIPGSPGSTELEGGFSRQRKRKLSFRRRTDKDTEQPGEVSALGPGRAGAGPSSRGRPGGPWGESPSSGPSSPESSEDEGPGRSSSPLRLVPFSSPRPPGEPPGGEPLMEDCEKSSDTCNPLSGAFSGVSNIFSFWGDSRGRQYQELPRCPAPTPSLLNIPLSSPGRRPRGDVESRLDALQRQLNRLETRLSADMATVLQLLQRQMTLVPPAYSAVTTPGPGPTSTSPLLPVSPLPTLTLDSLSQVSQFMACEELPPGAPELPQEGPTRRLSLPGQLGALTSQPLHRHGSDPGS

Kir7.1-M125R = target: T3, Kir7.1-M125R (Homo sapiens, UniProt O60928, M125R); experiment: Whole-cell voltage clamp, Kir7.1-M125R; format: cell-based
T3 sequence (O60928 1-360 M125R): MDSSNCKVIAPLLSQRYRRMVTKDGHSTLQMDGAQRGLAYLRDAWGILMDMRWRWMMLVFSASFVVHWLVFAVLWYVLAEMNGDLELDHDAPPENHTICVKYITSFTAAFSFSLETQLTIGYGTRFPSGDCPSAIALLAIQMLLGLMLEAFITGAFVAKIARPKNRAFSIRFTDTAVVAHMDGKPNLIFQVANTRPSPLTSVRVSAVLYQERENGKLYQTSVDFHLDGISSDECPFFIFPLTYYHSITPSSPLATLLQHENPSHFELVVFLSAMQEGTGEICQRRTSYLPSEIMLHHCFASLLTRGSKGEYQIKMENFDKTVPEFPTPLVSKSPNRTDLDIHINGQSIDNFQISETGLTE
In short: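 HEK-293T cells transiently co-transfected with WT or mutant human Kir7.1 plus EGFP marker, replated next day on poly-L-lysine coverslips. Bath: 135 NaCl, 5 KCl, pH 7.4; pipette: 135 KCl, 1 EGTA, pH 7.3 (mM). Hold −75 mV, step to −120 mV for 500 ms, ramp to 120 mV. Increasing test compound concentrations superfused, then Ba²⁺ block. Inhibition at −120 mV; Hill-equation IC50, n = 5.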

Kir7.1-WT-A150S = Kir7.1-WT-A150S (Homo sapiens, UniProt O60928, A150S); experiment: Whole-cell patch clamp, Kir7.1-WT-A150S mutant; format: cell-based; conditions: -120 mV
Kir7.1-WT-A150S, sequence (O60928 whole entry A150S, the tested form may be a part): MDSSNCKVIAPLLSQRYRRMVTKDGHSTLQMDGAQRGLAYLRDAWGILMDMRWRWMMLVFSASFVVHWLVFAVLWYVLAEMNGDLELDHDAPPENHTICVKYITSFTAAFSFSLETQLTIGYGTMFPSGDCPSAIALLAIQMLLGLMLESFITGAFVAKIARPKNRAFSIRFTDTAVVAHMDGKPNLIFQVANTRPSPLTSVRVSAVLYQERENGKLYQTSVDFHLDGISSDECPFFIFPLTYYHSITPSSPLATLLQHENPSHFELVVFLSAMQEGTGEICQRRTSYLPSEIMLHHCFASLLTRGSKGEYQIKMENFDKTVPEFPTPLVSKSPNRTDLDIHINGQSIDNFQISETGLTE
In short: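 Human Kir7.1 (WT or mutant) was transiently co-transfected with EGFP into HEK-293T cells, which were replated next day on poly-L-lysine coverslips. Whole-cell clamp used bath 5 mM KCl, pH 7.4, and pipette 135 mM KCl, pH 7.3. Cells were held at −75 mV, stepped 500 ms to −120 mV, then ramped to 120 mV, every 5 s. Increasing test-compound doses were superfused, then BaCl₂ block; current read at −120 mV; variable-slope Hill fit, mean of n = 5.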

Kir7.1 pore mutants [2] = target: Kir7.1 pore mutants (Homo sapiens, UniProt O60928, I160M); format: cell-based; conditions: 3 µM, -120 mV
Kir7.1 pore mutants (Homo sapiens, UniProt O60928, I160M), sequence (O60928 whole entry I160M): as the sequence (O60928 whole entry A150S, the tested form may be a part) above, with S150A, I160M counted along it
In short: (§2)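 Single pore-lining residues were mutated on a WT or M125R Kir7.1 background and expressed transiently with EGFP in HEK-293T cells. The whole-cell step-ramp protocol from a −75 mV holding potential was used, with test compound at 3 µM. Read-out was % inhibition of current at −120 mV, mean ± SEM, tested against the respective parent channel (P < 0.05).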

Kir7.1 pore mutants [3] = target: Kir7.1 pore mutants (Homo sapiens, UniProt O60928, L146V); format: cell-based; conditions: 3 µM, -120 mV
Kir7.1 pore mutants (Homo sapiens, UniProt O60928, L146V), sequence (O60928 whole entry L146V): as the sequence (O60928 whole entry A150S, the tested form may be a part) above, with L146V, S150A counted along it
In short: as §2

Kir7.1 pore mutants [4] = format: cell-based, human; conditions: 3 µM, -120 mV
In short: as §2

Kir7.1 pore mutants [5] = target: Kir7.1 pore mutants (Homo sapiens, UniProt O60928, T153C); format: cell-based; conditions: 3 µM, -120 mV
Kir7.1 pore mutants (Homo sapiens, UniProt O60928, T153C), sequence (O60928 whole entry T153C): as the sequence (O60928 whole entry A150S, the tested form may be a part) above, with S150A, T153C counted along it
In short: as §2

Kir7.1 pore mutants [6] = target: Kir7.1 pore mutants (Homo sapiens, UniProt O60928, A161S); format: cell-based; conditions: 3 µM, -120 mV
Kir7.1 pore mutants (Homo sapiens, UniProt O60928, A161S), sequence (O60928 whole entry A161S): as the sequence (O60928 whole entry A150S, the tested form may be a part) above, with S150A, A161S counted along it
In short: as §2

Kir1.1 = Kir1.1 (Rattus norvegicus, UniProt P35560); experiment: Tl+ flux selectivity assay, Kir1.1; format: cell-based
Kir1.1, sequence (P35560 whole entry): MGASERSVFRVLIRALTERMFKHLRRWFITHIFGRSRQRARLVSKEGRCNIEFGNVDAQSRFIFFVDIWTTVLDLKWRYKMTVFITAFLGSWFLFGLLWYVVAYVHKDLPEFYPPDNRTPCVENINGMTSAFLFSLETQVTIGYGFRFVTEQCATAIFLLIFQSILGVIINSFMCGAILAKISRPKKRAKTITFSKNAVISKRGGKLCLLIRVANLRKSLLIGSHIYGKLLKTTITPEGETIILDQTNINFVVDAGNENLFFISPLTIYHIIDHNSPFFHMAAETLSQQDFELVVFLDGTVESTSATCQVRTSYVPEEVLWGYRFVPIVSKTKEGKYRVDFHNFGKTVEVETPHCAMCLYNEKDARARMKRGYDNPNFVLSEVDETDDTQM
In short: as §1

Dopamine D2S receptor, sequence (P14416 1-414 isoform P14416-2): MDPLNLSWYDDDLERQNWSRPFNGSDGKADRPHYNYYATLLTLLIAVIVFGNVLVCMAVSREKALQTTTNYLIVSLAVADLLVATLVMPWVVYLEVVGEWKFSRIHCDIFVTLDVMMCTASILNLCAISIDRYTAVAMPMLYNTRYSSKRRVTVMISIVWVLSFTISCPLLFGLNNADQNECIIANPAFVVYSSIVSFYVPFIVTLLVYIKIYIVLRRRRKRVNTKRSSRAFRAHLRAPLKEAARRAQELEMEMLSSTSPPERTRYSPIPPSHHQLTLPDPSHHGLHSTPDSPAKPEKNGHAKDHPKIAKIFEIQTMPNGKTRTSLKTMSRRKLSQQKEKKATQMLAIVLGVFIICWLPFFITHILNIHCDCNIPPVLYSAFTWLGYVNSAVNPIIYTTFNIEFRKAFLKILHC

CC(C)OC(=O)NC1CCN(Cc2cc(Cl)c3cccnc3c2O)CC1 [Compound 19, iso-Propyl (1-((5-chloro-8-hydroxyquinolin-7-yl)methyl)piperidin-4-yl)carbamate]
Radioligand displacement, Dopamine D2S receptor (Dopamine D2S receptor): > 50% | fraction unbound [1]: 0.01 | Kir Channel Selectivity (Fold) 2.1 (Kir2.1): at least 23 Fold | Kir Channel Selectivity (Fold) 2.1 (Kir2.1; listed as 19 (ML418)): >23 Fold | Kir Channel Selectivity (Fold) 2.2 (Kir2.2): at least 23 Fold | Kir Channel Selectivity (Fold) 2.2 (Kir2.2; listed as 19 (ML418)): >23 Fold | Ancillary pharmacology, hERG (hERG): clean ancillary pharmacology

Oc1c(CN2CCC(Cc3ccccc3)CC2)cc(Cl)c2cccnc12 [VU714]
Kir2.1 IC50 (Tl+ flux) (Kir2.1): insensitive | Kir Channel Selectivity (Fold) 2.1 (Kir2.1): >5 Fold | IC50 (Kir2.1; read-out: Kir2.1 IC50 (Tl+ flux)): > 30 µM | Shift in IC50, patch clamp electrophysiology compared with Tl+ flux (Kir7.1-M125R): 3.7 fold | Inhibition of outward and inward Kir7.1-M125R-mediated current (Kir7.1-M125R; 10 µM): fully inhibited | Effect of M125R mutation on sensitivity (Kir7.1-M125R; compared with WT): does not alter VU714 sensitivity | IC50 (Kir7.1-M125R; read-out: Kir7.1-M125R IC50 (whole-cell voltage clamp), -120 mV): 1.5 µM and 1.6 µM and ~2 µM | Effect of mutation A150S on inhibition (Kir7.1-WT-A150S; 3 µM): partial loss of inhibition | IC50 (Kir7.1-WT-A150S; read-out: Kir7.1-WT-A150S IC50, patch clamp): 6.9 µM and ~7 µM | Effect of mutation I160M on Kir7.1 inhibition (Kir7.1 pore mutants [2]): no effect | Effect of mutation L146V on Kir7.1 inhibition (Kir7.1 pore mutants [3]): no effect | Effect of double mutation E149Q and A150S on sensitivity (Kir7.1 pore mutants [4]): additive loss of VU714 sensitivity; also recorded: virtually eliminated block of the channel | Effect of mutation E149D on block (Kir7.1 pore mutants [4]): no effect on block | Effect of mutation T153C/WT on channel inhibition (Kir7.1 pore mutants [5]): increased channel inhibition | Effect of mutation A161S on Kir7.1 inhibition (Kir7.1 pore mutants [6]): no effect | Kir Channel Selectivity (Fold) 2.2 (Kir2.2): >5 Fold | IC50 (Kir2.2; read-out: Kir2.2 IC50 (Tl+ flux)): > 30 µM | Kir1.1 (ROMK) IC50 (Tl+ flux) (Kir1.1): weakly inhibited | IC50 (Kir1.1; read-out: Kir1.1 (ROMK) IC50 (Tl+ flux)): 16 µM

Source: PMC5131535 (ACS chemical neuroscience, 2016)
